# Experiments:
# Cathepsin S = Cathepsin S (Homo sapiens, UniProt P25774); experiment: Inhibitory concentration against Cathepsin S
# How it was run: (§1)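 Cysteine protease assays. Peptide substrates were CBZ-L-lysine p-nitrophenyl ester, Z-Phe-Arg-NH-Mec and Z-Val-Val-Arg-NH-Mec. Values are means of experiments run in triplicate, given in µM.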
# Procathepsin L = Procathepsin L (Homo sapiens, UniProt P07711); experiment: Inhibitory concentration against Cathepsin L; how it was run: as §1
# T-cell [1] = experiment: Cytotoxicity measured against human T-cells; type: functional
# [2] = target: T1, Tyrosine-protein phosphatase non-receptor type 13 (Homo sapiens, UniProt Q12923); experiment: Inhibitory concentration against FAP-1 using lck-10 mer as substrate
# T-cell [3] = experiment: In vitro inhibition of human T-cell proliferation; type: functional, cell-based
# [4] = target: T2, Receptor-type tyrosine-protein phosphatase C (Homo sapiens, UniProt P08575); experiment: Inhibitory concentration against CD45 protein-tyrosine phosphatase using lck-10mer as substrate
# T2 sequence (P08575 whole entry): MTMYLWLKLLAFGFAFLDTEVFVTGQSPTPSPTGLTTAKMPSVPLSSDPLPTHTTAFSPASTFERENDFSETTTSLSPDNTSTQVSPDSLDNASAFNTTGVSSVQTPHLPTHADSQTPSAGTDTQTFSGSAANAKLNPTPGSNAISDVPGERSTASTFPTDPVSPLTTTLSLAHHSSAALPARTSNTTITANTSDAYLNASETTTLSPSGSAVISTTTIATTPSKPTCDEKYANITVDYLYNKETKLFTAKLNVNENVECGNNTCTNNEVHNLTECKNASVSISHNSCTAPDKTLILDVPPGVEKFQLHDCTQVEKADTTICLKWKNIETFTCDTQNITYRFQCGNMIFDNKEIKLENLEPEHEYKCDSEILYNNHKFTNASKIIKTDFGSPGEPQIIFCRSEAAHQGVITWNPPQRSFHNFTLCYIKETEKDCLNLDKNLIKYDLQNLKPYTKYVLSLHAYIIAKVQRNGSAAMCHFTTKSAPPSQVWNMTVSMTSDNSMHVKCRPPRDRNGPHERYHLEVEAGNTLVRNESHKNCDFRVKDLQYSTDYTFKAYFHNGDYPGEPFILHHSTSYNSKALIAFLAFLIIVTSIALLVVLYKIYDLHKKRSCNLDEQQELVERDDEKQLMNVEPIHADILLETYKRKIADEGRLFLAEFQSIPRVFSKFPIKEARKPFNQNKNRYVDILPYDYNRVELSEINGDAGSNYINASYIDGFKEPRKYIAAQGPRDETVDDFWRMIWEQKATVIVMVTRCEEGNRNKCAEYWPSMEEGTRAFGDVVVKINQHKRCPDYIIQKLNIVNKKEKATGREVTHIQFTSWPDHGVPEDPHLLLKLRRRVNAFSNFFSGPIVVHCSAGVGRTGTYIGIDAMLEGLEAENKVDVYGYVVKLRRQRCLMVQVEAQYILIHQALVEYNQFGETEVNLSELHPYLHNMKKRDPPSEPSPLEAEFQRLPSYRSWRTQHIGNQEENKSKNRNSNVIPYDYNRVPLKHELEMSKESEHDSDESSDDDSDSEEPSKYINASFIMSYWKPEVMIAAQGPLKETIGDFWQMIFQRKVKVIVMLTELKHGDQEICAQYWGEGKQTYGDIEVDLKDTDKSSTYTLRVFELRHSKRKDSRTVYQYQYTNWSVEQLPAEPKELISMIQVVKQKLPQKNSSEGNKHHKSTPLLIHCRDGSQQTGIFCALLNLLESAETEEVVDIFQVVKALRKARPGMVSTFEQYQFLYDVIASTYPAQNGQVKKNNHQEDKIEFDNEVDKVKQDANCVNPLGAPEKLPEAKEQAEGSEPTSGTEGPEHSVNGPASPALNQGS
# Cathepsin B = Cathepsin B (Homo sapiens, UniProt P07858); experiment: Inhibitory concentration against Cathepsin B; how it was run: as §1
# [5] = target: T1, Tyrosine-protein phosphatase non-receptor type 13; experiment: Inhibitory concentration against FAP-1 pNPP
# [6] = target: T3, Tyrosine-protein phosphatase non-receptor type 1 (Homo sapiens, UniProt P18031); experiment: Inhibitory concentration against PTP1B lusing lck-10mer as substrate
# T3 sequence (P18031 whole entry): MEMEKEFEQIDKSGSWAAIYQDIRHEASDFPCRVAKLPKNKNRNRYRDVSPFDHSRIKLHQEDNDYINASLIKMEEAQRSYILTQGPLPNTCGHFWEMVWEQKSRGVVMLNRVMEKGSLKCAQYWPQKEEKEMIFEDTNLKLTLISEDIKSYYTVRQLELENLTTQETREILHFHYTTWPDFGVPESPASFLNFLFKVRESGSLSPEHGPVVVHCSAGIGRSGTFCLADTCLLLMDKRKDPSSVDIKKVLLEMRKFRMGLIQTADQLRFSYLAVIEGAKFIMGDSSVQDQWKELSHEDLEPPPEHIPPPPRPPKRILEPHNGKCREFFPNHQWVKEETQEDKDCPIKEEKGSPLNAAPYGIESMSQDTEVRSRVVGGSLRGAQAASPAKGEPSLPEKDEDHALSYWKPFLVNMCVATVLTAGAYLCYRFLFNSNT
# [7] = target: T1, Tyrosine-protein phosphatase non-receptor type 13; experiment: Inhibitory concentration against FAP-1 using lck-10mer as substrate
# [8] = target: T1, Tyrosine-protein phosphatase non-receptor type 13; experiment: Inhibitory concentration against FAP-1 using pNPP as substrate
# T1 sequence (Q12923 whole entry): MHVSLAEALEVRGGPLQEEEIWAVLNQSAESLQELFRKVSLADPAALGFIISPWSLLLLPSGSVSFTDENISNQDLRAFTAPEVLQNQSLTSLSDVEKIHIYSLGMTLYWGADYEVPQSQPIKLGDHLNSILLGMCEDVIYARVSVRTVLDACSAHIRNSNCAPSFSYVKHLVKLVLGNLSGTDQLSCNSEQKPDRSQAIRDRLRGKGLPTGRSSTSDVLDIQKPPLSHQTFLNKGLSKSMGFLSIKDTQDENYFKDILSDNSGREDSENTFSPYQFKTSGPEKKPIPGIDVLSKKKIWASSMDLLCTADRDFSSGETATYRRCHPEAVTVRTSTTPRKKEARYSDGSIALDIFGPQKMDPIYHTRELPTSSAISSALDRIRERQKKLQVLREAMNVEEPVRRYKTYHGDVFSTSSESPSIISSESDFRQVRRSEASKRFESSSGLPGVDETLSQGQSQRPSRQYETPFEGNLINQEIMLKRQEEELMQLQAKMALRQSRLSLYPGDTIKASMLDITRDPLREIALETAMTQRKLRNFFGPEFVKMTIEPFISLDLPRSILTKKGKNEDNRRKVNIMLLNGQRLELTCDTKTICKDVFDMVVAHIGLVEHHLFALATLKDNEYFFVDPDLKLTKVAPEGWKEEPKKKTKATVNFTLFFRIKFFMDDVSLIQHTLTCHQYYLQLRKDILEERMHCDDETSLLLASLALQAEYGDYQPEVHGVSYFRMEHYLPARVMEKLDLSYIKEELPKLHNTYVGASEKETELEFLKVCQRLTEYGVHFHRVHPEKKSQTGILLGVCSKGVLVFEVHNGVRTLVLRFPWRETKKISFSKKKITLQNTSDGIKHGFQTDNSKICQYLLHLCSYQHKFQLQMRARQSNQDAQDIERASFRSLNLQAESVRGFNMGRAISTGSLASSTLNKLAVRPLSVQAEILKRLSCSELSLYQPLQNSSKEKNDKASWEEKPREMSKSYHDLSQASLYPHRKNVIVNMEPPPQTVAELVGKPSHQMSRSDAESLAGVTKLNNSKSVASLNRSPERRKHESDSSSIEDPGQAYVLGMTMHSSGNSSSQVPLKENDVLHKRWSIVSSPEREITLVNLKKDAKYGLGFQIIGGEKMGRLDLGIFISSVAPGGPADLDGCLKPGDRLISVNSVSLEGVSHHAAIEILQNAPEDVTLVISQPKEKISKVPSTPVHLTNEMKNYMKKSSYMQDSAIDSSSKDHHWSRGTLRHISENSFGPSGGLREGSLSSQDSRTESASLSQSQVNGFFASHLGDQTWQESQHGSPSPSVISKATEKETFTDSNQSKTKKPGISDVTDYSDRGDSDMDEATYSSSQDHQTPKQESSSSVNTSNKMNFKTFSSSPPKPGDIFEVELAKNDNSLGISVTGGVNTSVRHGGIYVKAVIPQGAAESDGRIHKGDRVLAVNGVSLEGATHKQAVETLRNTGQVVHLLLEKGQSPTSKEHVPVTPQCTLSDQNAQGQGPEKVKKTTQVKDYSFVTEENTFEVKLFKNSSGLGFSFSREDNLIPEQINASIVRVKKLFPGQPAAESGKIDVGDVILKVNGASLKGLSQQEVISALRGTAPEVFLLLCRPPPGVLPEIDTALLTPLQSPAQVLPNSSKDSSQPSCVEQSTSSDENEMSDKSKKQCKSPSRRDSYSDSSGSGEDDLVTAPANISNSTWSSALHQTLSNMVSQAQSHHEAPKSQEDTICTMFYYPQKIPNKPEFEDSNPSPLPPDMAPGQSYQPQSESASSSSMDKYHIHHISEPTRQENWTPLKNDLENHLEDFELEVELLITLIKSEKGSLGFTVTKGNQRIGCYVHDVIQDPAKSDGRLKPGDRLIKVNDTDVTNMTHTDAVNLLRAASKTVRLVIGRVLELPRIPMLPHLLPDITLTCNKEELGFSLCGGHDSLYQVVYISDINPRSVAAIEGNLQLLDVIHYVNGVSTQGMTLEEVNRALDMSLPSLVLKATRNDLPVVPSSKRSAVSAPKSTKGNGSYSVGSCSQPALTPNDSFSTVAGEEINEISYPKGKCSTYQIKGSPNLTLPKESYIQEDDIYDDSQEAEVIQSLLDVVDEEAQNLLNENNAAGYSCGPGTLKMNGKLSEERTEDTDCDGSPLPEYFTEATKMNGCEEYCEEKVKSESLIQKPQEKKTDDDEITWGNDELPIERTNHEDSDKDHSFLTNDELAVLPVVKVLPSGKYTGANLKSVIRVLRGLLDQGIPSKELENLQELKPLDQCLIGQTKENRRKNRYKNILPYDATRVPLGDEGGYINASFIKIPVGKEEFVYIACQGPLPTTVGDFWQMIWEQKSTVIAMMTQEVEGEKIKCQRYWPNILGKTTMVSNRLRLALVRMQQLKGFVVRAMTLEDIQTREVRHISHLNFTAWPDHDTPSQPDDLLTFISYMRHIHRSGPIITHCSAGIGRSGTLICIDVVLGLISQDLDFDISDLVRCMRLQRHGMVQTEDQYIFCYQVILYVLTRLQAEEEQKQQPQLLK
# Sequence of Procathepsin L (P07711 whole entry): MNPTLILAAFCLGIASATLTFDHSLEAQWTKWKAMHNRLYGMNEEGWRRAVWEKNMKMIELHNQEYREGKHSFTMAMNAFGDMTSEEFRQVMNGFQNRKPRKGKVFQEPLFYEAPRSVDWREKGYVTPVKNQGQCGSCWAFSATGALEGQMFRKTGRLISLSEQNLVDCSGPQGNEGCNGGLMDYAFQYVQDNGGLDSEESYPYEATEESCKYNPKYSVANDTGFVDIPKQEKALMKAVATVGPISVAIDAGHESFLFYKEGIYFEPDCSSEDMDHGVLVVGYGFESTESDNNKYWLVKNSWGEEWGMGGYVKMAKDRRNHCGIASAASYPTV
# Sequence of Cathepsin S (P25774 whole entry): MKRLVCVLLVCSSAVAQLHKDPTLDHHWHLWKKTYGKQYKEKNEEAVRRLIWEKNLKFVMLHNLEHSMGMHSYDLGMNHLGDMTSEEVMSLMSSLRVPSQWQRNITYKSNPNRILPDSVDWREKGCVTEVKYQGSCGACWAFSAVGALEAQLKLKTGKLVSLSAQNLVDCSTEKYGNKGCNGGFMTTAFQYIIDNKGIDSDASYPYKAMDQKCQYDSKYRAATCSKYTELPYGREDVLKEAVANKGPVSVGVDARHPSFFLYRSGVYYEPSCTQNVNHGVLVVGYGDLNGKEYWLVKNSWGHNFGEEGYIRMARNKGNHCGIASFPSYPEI
SMILES,IC50 (Cathepsin S) [µM],IC50 (Procathepsin L) [nM],CC50 (T-cell [1]) [µM],IC50 [2] [µM],IC50 (T-cell [3]) [µM],IC50 [4] [nM],IC50 (Cathepsin B) [µM],IC50 [5] [µM],IC50 [6] [µM],IC50 [7] [µM],IC50 [8] [µM]
O=C(O)CNC(=O)c1ccc2c(c1)C(=O)C(=O)c1ccccc1-2,> 10,900,> 30,> 30,4.4,1900,> 10,15,,,
Nc1ccc2c(c1)C(=O)C(=O)c1ccccc1-2,6,600,5,,,,> 10,,> 30,> 30,4.7

# Reference: ChEMBL document CHEMBL1134488, “Potent reversible inhibitors of the protein tyrosine phosphatase CD45” (J Med Chem, 2001)
